Reference: ChEMBL document CHEMBL2311390, “Synthesis and preliminary evaluation of pharmacological properties of some piperazine derivatives of xanthone” (Bioorg Med Chem, 2013)

Experiments:
[1] = test system: Rattus norvegicus; experiment: Hypotensive activity in normotensive Wistar rat assessed as reduction of diastolic blood pressure at 0.31 mg/kg, iv after 5 mins; format: functional, Artery
How it was run: (§1)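 Male normotensive Wistar rats were anaesthetised with thiopental 75 mg/kg ip. The right carotid artery was cannulated with heparinised saline for pressure recording. After 5 min of stabilisation, compound was injected into the tail vein at 1 mL/kg. Systolic and diastolic pressure were followed up to 60 min. Data are means ± SEM of 5–6 rats, analysed by one-way ANOVA.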

[2] = test system: Rattus norvegicus; experiment: Hypotensive activity in normotensive Wistar rat assessed as reduction of systolic blood pressure at 0.31 mg/kg, iv after 60 mins; format: functional, Artery
How it was run: (§2)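 Male normotensive Wistar rats (170–350 g) anaesthetised with thiopental 75 mg/kg ip; right carotid artery cannulated with heparinised saline-filled polyethylene tubing for pressure recording. After a 5 min stabilisation, compound given into the caudal vein at 1 mL/kg. Systolic pressure is recorded at 0, 5, 10, 20, 30 and 60 min, and the data are reported as mean ± SEM of five to six animals, with one-way ANOVA.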

[3] = test system: Rattus norvegicus; experiment: Hypotensive activity in normotensive Wistar rat assessed as reduction of systolic blood pressure at 0.31 mg/kg, iv after 30 mins; format: functional, Artery; how it was run: as §2
[4] = test system: Rattus norvegicus; experiment: Hypotensive activity in normotensive Wistar rat assessed as reduction of diastolic blood pressure at 0.625 mg/kg, iv after 30 mins; format: functional, Artery; how it was run: as §1
[5] = test system: Rattus norvegicus; experiment: Hypotensive activity in normotensive Wistar rat assessed as reduction of diastolic blood pressure at 0.625 mg/kg, iv after 10 mins; format: functional, Artery; how it was run: as §1
[6] = test system: Rattus norvegicus; experiment: Hypotensive activity in normotensive Wistar rat assessed as reduction of diastolic blood pressure at 0.625 mg/kg, iv after 20 mins; format: functional, Artery; how it was run: as §1
[7] = test system: Rattus norvegicus; experiment: Hypotensive activity in normotensive Wistar rat assessed as reduction of diastolic blood pressure at 0.625 mg/kg, iv after 5 mins; format: functional, Artery; how it was run: as §1
[8] = test system: Rattus norvegicus; experiment: Hypotensive activity in normotensive Wistar rat assessed as reduction of systolic blood pressure at 0.625 mg/kg, iv after 30 mins; format: functional, Artery; how it was run: as §2
[9] = test system: Rattus norvegicus; experiment: Hypotensive activity in normotensive Wistar rat assessed as reduction of systolic blood pressure at 0.625 mg/kg, iv after 60 mins; format: functional, Artery; how it was run: as §2
[10] = test system: Rattus norvegicus; experiment: Hypotensive activity in normotensive Wistar rat assessed as reduction of systolic blood pressure at 0.625 mg/kg, iv after 5 mins; format: functional, Artery; how it was run: as §2
[11] = test system: Rattus norvegicus; experiment: Hypotensive activity in normotensive Wistar rat assessed as reduction of diastolic blood pressure at 0.16 mg/kg, iv after 60 mins; format: functional, Artery; how it was run: as §1
[12] = test system: Rattus norvegicus; experiment: Hypotensive activity in normotensive Wistar rat assessed as reduction of diastolic blood pressure at 0.16 mg/kg, iv after 20 mins; format: functional, Artery; how it was run: as §1
[13] = test system: Rattus norvegicus; experiment: Hypotensive activity in normotensive Wistar rat assessed as reduction of diastolic blood pressure at 0.16 mg/kg, iv after 30 mins; format: functional, Artery; how it was run: as §1
[14] = test system: Rattus norvegicus; experiment: Hypotensive activity in normotensive Wistar rat assessed as reduction of diastolic blood pressure at 0.16 mg/kg, iv after 5 mins; format: functional, Artery; how it was run: as §1
[15] = test system: Rattus norvegicus; experiment: Hypotensive activity in normotensive Wistar rat assessed as reduction of systolic blood pressure at 0.16 mg/kg, iv after 10 mins; format: functional, Artery; how it was run: as §1
[16] = test system: Rattus norvegicus; experiment: Hypotensive activity in normotensive Wistar rat assessed as reduction of systolic blood pressure at 0.16 mg/kg, iv after 20 mins; format: functional, Artery; how it was run: as §2
[17] = test system: Rattus norvegicus; experiment: Hypotensive activity in normotensive Wistar rat assessed as reduction of systolic blood pressure at 0.16 mg/kg, iv after 5 mins; format: functional, Artery; how it was run: as §2
[18] = test system: Rattus norvegicus; experiment: Hypotensive activity in normotensive Wistar rat assessed as reduction of diastolic blood pressure at 0.31 mg/kg, iv after 60 mins; format: functional, Artery; how it was run: as §1
[19] = test system: Rattus norvegicus; experiment: Cardiotoxicity in Wistar rat assessed as hear beats per min at 10 mg/kg, iv after 15 mins by ECG analysis; format: toxicity, organism-based; set-up: dose 10 mg/kg, route intravenous; conditions: in vivo, 0.25 h
How it was run: (§3)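 Male normotensive Wistar rats, 170–350 g, six per group. Compound given iv at a constant volume of 1 mL/kg. ECG was recorded just before dosing and at 1, 5 and 15 min after. PQ, QRS and QT intervals and heart rate were read from the trace. Groups were compared by one-way ANOVA.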

[20] = test system: Rattus norvegicus; experiment: Cardiotoxicity in Wistar rat assessed as QT interval at 10 mg/kg, iv after 15 mins by ECG analysis; format: toxicity, organism-based; set-up: dose 10 mg/kg, route intravenous; conditions: in vivo, 0.25 h; how it was run: as §3
[21] = test system: Rattus norvegicus; experiment: Cardiotoxicity in Wistar rat assessed as QRS interval at 10 mg/kg, iv after 15 mins by ECG analysis; format: toxicity, organism-based; set-up: dose 10 mg/kg, route intravenous; conditions: in vivo, 0.25 h; how it was run: as §3
[22] = test system: Rattus norvegicus; experiment: Cardiotoxicity in Wistar rat assessed as PQ interval at 10 mg/kg, iv after 15 mins by ECG analysis; format: toxicity, organism-based; set-up: dose 10 mg/kg, route intravenous; conditions: in vivo, 0.25 h; how it was run: as §3
[23] = test system: Rattus norvegicus; experiment: Cardiotoxicity in Wistar rat assessed as hear beats per min at 10 mg/kg, iv after 5 mins by ECG analysis; format: toxicity, organism-based; set-up: dose 10 mg/kg, route intravenous; conditions: in vivo; how it was run: as §3
[24] = test system: Rattus norvegicus; experiment: Cardiotoxicity in Wistar rat assessed as QRS interval at 10 mg/kg, iv after 5 mins by ECG analysis; format: toxicity, organism-based; set-up: dose 10 mg/kg, route intravenous; conditions: in vivo; how it was run: as §3
[25] = test system: Rattus norvegicus; experiment: Cardiotoxicity in Wistar rat assessed as hear beats per min at 5 mg/kg, iv after 15 mins by ECG analysis; format: toxicity, organism-based; set-up: dose 5 mg/kg, route intravenous; conditions: in vivo, 0.25 h; how it was run: as §3
[26] = test system: Rattus norvegicus; experiment: Cardiotoxicity in Wistar rat assessed as QT interval at 5 mg/kg, iv after 15 mins by ECG analysis; format: toxicity, organism-based; set-up: dose 5 mg/kg, route intravenous; conditions: in vivo, 0.25 h; how it was run: as §3
[27] = test system: Rattus norvegicus; experiment: Cardiotoxicity in Wistar rat assessed as PQ interval at 5 mg/kg, iv after 15 mins by ECG analysis; format: toxicity, organism-based; set-up: dose 5 mg/kg, route intravenous; conditions: in vivo, 0.25 h; how it was run: as §3
[28] = test system: Rattus norvegicus; experiment: Cardiotoxicity in Wistar rat assessed as QT interval at 5 mg/kg, iv after 10 mins by ECG analysis; format: toxicity, organism-based; set-up: dose 5 mg/kg, route intravenous; conditions: in vivo
[29] = test system: Rattus norvegicus; experiment: Cardiotoxicity in Wistar rat assessed as QRS interval at 5 mg/kg, iv after 10 mins by ECG analysis; format: toxicity, organism-based; set-up: dose 5 mg/kg, route intravenous; conditions: in vivo
[30] = test system: Rattus norvegicus; experiment: Cardiotoxicity in Wistar rat assessed as PQ interval at 5 mg/kg, iv after 10 mins by ECG analysis; format: toxicity, organism-based; set-up: dose 5 mg/kg, route intravenous; conditions: in vivo
[31] = test system: Rattus norvegicus; experiment: Cardiotoxicity in Wistar rat assessed as hear beats per min at 5 mg/kg, iv after 5 mins by ECG analysis; format: toxicity, organism-based; set-up: dose 5 mg/kg, route intravenous; conditions: in vivo; how it was run: as §3
[32] = test system: Rattus norvegicus; experiment: Cardiotoxicity in Wistar rat assessed as QRS interval at 5 mg/kg, iv after 5 mins by ECG analysis; format: toxicity, organism-based; set-up: dose 5 mg/kg, route intravenous; conditions: in vivo; how it was run: as §3

Q: Which results are given for `COc1ccccc1N1CCN(CCCOc2cccc3c(=O)c4ccccc4oc23)CC1.Cl`?
A: Activity [1]: 107.2 mmHg; Activity [2]: 116 mmHg; Activity [3]: 119.5 mmHg; Activity [4]: 111.7 mmHg; Activity [5]: 106.5 mmHg; Activity [6]: 110.5 mmHg; Activity [7]: 101 mmHg; Activity [8]: 129.5 mmHg; Activity [9]: 129.5 mmHg; Activity [10]: 122 mmHg; Activity [11]: 95.2 mmHg; Activity [12]: 101 mmHg; Activity [13]: 100 mmHg; Activity [14]: 97 mmHg; Activity [15]: 114 mmHg; Activity [16]: 113.4 mmHg; Activity [17]: 109.6 mmHg; Activity [18]: 97.2 mmHg

Q: With `Cl.Cl.Cl.O=c1c2ccc(Cl)cc2oc2c(OCC(O)CN3CCN(Cc4ccccc4)CC3)cccc12` (racemic) as the compound, how does the Activity [19] read?
A: 268.8 bpm

Q: And the Activity [20]?
A: 78.8 ms

Q: What about the Activity [21] of the same compound?
A: 20.1 ms

Q: And the Activity [22]?
A: 40.9 ms

Q: And the Activity [23]?
A: 295.3 bpm

Q: What about the Activity [24] of the same compound?
A: 19.2 ms

Q: For `Cl.Cl.O=c1c2ccccc2oc2c(OCC(O)CN3CCN(C/C=C/c4ccccc4)CC3)cccc12` (racemic), which Activity [25] is on record?
A: 309 bpm

Q: What about the Activity [26] of the same compound?
A: 77.6 ms

Q: And the Activity [27]?
A: 41.7 ms

Q: What about the Activity [28] of the same compound?
A: 77 ms

Q: What about the Activity [29] of the same compound?
A: 23.5 ms

Q: And the Activity [30]?
A: 41.7 ms

Q: What about the Activity [31] of the same compound?
A: 328 bpm

Q: What about the Activity [32] of the same compound?
A: 23.4 ms
